From ChEMBL document CHEMBL3352043, “Discovery of small-molecule inhibitors selectively targeting the DNA-binding domain of the human androgen receptor” (J Med Chem, 2014) come the findings set out here.

Where a chain is given by its changes, count along the chain named. Active and inactive are the calls of the source. No cut-off for these calls is given here.

Experiment [1] has as its system T1, Androgen receptor (Homo sapiens), P10275 [Q592D].
T1 sequence (whole entry): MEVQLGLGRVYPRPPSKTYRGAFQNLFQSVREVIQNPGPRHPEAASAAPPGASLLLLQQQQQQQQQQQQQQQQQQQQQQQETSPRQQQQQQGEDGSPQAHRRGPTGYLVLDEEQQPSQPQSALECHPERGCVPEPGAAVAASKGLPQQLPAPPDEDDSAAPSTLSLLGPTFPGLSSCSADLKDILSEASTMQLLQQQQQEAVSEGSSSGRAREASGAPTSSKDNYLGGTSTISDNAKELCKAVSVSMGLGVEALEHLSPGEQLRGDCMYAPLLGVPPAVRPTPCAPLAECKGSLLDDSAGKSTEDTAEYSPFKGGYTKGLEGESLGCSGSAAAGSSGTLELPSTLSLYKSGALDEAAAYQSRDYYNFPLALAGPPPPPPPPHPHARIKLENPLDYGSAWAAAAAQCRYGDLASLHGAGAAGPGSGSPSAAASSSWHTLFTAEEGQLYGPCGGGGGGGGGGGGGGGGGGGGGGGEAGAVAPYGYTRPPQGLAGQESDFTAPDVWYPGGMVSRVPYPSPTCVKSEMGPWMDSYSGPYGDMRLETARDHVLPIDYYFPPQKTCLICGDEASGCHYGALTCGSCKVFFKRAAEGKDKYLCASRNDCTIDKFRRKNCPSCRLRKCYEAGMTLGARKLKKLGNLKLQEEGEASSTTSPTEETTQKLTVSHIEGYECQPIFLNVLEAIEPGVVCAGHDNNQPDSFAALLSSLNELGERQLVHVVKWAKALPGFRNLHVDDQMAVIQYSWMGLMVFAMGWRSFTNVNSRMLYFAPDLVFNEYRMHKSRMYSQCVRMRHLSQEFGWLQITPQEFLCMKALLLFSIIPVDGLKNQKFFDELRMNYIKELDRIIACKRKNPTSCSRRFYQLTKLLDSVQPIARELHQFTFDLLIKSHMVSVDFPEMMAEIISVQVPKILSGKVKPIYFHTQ
As to the kind of experiment: Inhibition of human androgen receptor Q592D mutant expressed in human PC3 cells assessed as inhibition of transcription activity after 24 hrs by luciferase reporter gene assay. The conditions noted are these: PC-3. The format is cell-based. The method in brief:
(§1)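 PC3 cells were starved 5 days in RPMI 1640 with 5% charcoal-stripped serum and seeded at 5000 cells/well. After 24 h they were cotransfected with AR-V7 or hAR mutant plasmid plus 50 ng ARR3tk-luciferase. At 48 h post-transfection, compounds were added for 24 h with 0.1 nM R1881. Luminescence was read from passive-lysis-buffer lysates; mutant tests used 10 μM.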

In experiment [2] the target is T2, Androgen receptor (Homo sapiens) (UniProt P10275).
T2 sequence (whole entry): T1 sequence (whole entry) with D592Q
As to the kind of experiment: Binding affinity to biotinylated androgen receptor LBD (unknown origin) expressed in Escherichia coli BL21 by biolayer interferometry assay.

Experiment [3] has as its target T2, Androgen receptor (Homo sapiens). As to the kind of experiment: Inhibition of androgen receptor V7 (unknown origin) expressed in human PC3 cells assessed as inhibition of transcription activity after 24 hrs by luciferase reporter gene assay. It counts as cell-based. The conditions noted are these: PC-3. The method in brief:
as §1

Experiment [4] addresses T3, Glucocorticoid receptor (Homo sapiens) (UniProt P04150).
T3 sequence (whole entry): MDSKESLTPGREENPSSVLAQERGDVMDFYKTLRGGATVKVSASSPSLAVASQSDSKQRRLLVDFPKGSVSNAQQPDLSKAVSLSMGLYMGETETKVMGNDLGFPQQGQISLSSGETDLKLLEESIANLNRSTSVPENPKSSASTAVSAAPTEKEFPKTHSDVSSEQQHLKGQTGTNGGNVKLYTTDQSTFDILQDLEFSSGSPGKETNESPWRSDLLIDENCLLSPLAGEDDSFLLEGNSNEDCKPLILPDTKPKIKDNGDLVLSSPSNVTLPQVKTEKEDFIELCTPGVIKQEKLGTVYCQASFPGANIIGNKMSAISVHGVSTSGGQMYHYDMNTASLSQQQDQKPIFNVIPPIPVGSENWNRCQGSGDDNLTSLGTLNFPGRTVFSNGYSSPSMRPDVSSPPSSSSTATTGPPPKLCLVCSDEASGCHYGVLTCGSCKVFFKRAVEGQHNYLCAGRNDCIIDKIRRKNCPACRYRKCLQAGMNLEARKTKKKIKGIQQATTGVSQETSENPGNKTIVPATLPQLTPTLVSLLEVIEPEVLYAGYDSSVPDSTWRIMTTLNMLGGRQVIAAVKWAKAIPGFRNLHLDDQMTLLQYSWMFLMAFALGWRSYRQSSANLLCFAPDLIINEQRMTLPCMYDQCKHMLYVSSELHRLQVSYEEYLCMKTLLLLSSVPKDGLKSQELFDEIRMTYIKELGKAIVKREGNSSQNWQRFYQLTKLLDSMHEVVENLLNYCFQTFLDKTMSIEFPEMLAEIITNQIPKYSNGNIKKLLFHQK
The experiment in a line: Inhibition of glucocorticoid receptor (unknown origin) transcriptional activity at […]. The method in brief: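 PC3 cells were starved 5 days in RPMI 1640 with 5% charcoal-stripped serum. They were cotransfected with GR or PR plasmid plus 50 ng ARR3tk-luciferase, and 48 h later treated with compound for 24 h. Stimulation was 1 nM dexamethasone (GR) or progesterone (PR). Luciferase luminescence was read from cell lysates.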

As to `Brc1ncn(-c2csc(N3CCOCC3)n2)c1Br`, the inhibition result in experiment [1] and in experiment [4] was “inactive” in each case. The outcome in experiment [2] was inactive. For the same compound, the inhibition entry in experiment [3] was “Dose-dependent effect”.
As for `c1ccc(-c2csc(N3CCOCC3)n2)cc1`, the inhibition result in experiment [1], in experiment [2] and in experiment [4] was “inactive” each time. Moreover, the inhibition entry in experiment [3] is “Dose-dependent effect”.
